The values that follow come from ChEMBL document CHEMBL4373649, “Novel antimycobacterial C-21 amide derivatives of the antibiotic fusidic acid: synthesis, pharmacological evaluation and rationalization of media-dependent activity using molecular docking studies in the binding site of human serum albumin” (Medchemcomm, 2019).

The test system of data set [1] is Mycobacterium tuberculosis. Description: Antimycobacterial activity against Mycobacterium tuberculosis H37RvMA ATCC 27294 cultured in protein-based Middlebrook 7H9 medium supplemented with glucose, albumin-dextrose-catalase and Tween 80 assessed as inhibition of bacterial growth incubated for 7 days in by alamar blue staining based assay. Conditions: H37RvMA ATCC 27294, 168 h. In kind it is functional. In a few lines: (§1)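 Broth microdilution MIC90 assay against H37RvMa (ATCC 27294). Culture grown to OD600 0.6–0.7, diluted 1:500. Compounds come from 10 mM DMSO stocks and are run as duplicate two-fold dilutions over 10 wells. Plates incubated at 37 °C, 5% CO2, humidified. AlamarBlue added on day 7 and incubated 24 h more, then read on day 8, visually (blue = no growth) or by fluorescence (excitation 540 nm).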

Data set [2] relates to Mycobacterium tuberculosis. Description: Antimycobacterial activity against Mycobacterium tuberculosis H37RvMA ATCC 27294 cultured in non protein-based Middlebrook 7H9 medium supplemented with glucose-casitone-tyloxapol assessed as inhibition of bacterial growth incubated for 7 days in by alamar blue staining based assay. Conditions: H37RvMA ATCC 27294, 168 h. In kind it is functional. The gist of the method: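 Medium is 7H9 with 0.03% Casitone, 0.4% glucose and 0.05% Tyloxapol. H37RvMa is grown to OD600 0.6–0.7 and diluted 1:500. Duplicate two-fold dilutions over 10 wells come from 10 mM DMSO stocks. Incubation at 37 °C, 5% CO2. AlamarBlue added on day 7. The MIC90 is the lowest concentration with no visible growth on day 8, or is read by fluorescence.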

Data set [3] concerns Mycobacterium tuberculosis. The data set can be described thus: Antimycobacterial activity against Mycobacterium tuberculosis. It is filed as functional. The gist of the method: as §1
Data set [4] can be described thus: Protein binding in human serum. Conditions: read-out: PB. It is filed as ADME, cell-free.
Data set [5] has as its system CHO-K1. The data set can be described thus: Cytotoxicity against CHOK1 cells assessed as reduction in cell viability incubated for 48 hrs by MTT assay. As to conditions: Cricetulus griseus, CHO-K1, 48 h. It is filed as cell-based. In a few lines: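 CHO-K1 cells seeded at 10^5 cells/well 24 h before exposure, medium then replaced with fresh medium containing compound; 48 h at 37 °C, 5% CO2, MTT added at 44 h for 4 h, formazan dissolved in DMSO, OD read at 540 nm. Triplicates; DMSO stocks 2 mg/mL, poorly soluble samples as suspensions; emetine reference; IC50 from non-linear dose-response fit.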

≈ marks a conversion by molar mass, not a printed value.

In the case of `CC(=O)O[C@H]1C[C@@]2(C)[C@@H](C[C@@H](O)[C@H]3[C@@]4(C)CC[C@@H](O)[C@@H](C)[C@@H]4CC[C@@]32C)/C1=C(\CCC=C(C)C)C(=O)O` [FUSIDIC ACID], the MIC90 in data set [1] was found to be 9.25 µM (≈ 4.78 µg/mL); in data set [2], 0.24 µM (≈ 0.124 µg/mL); in data set [3] it was 31 µM (≈ 16 µg/mL). The fraction unbound in data set [4] was 0.03 to 0.05.
As for `CC(=O)O[C@H]1C[C@@]2(C)[C@@H](C[C@@H](O)[C@H]3[C@@]4(C)CC[C@@H](O)[C@@H](C)[C@@H]4CC[C@@]32C)/C1=C(\CCC=C(C)C)C(=O)NC(C)c1cnccn1` (mixture of isomers), the MIC90 in data set [1] turned out to be 62.5 µM; in data set [2] it was 17.5 µM. For the same molecule, the 50% inhibitory concentration (IC50) in data set [5] was > 50 µM.
The corresponding values for `COc1ccc(NC(=O)/C(CCC=C(C)C)=C2\[C@@H](OC(C)=O)C[C@@]3(C)[C@H]2C[C@@H](O)[C@H]2[C@@]4(C)CC[C@@H](O)[C@@H](C)[C@@H]4CC[C@@]23C)cc1` are > 125 µM, > 125 µM and 47.1 µM.
The corresponding values for `CC(=O)O[C@H]1C[C@@]2(C)[C@@H](C[C@@H](O)[C@H]3[C@@]4(C)CC[C@@H](O)[C@@H](C)[C@@H]4CC[C@@]32C)/C1=C(\CCC=C(C)C)C(=O)N[C@@H](C)c1ccccc1Cl` are 41.5 µM (≈ 27.2 µg/mL), 9.8 µM (≈ 6.41 µg/mL) and 45.1 µM.
